Measured values collected from several papers.
Protocols differ between the studies behind these lines.

CC(C)n1cc(C#N)c2cc(-n3cc(C(=O)O)cn3)ccc21 — AUC(0-inf) (male human; plasma; oral; 600 mg; single dose, fasted, healthy volunteers): 99800 ng·h/mL
COc1cc(C(=O)NC2CCN(C)CC2)c(F)cc1Nc1ncc(C(F)(F)F)c(Oc2cccc3c2C(=O)N(C)C3)n1 — AUC (human; plasma; oral; 10 mg; multiple doses, once daily, steady state, patients): 0.816 µM·h
CC(C)(C)c1ccc(O)c(CN(Cc2cc(C(C)(C)C)ccc2O)C2CCC(NC(N)=O)CC2)c1 (stereo not drawn) — tissue/plasma ratio (male C57BL/6 mouse; brain; oral; 10 mg/kg; single dose): 0.64
CC(C)Oc1cccc(-c2cnc(N3CCC(C(N)=O)CC3)s2)c1 — tissue/plasma ratio (male Swiss mouse; brain; oral; 30 mg/kg; single dose): 0.29
CN(C(=O)n1cnc(-c2ccc[n+]([O-])c2)c1)C1CCCCC1 — Tmax (male cynomolgus monkey; plasma; oral; 0.3 mg/kg): 2 h
Fc1ccc(COC2CCN(Cc3ccc4[nH]cnc4c3)CC2)cc1F — unbound tissue/plasma ratio (mouse; brain; intraperitoneal; 5 mg/kg): 3.7
COc1ccc([C@@H]2CN(C(=O)[C@@H](O)CO)C[C@@]2(C)[C@@H](C)O)cc1OC1CN(c2ccc(C)cn2)C1 — AUC(0-inf) (human; plasma; oral; 0.1 mg; single dose, healthy volunteers): 59.1 ng·h/mL
CCc1nc2c(C)cc(N3CCN(CC(=O)N4CC(O)C4)CC3)cn2c1N(C)c1nc(-c2ccc(F)cc2)c(C#N)s1 — AUC(0-inf) (human; plasma; oral; 1000 mg; single dose, fed, healthy volunteers): 66000 ng·h/mL
CC(C)(O)c1ccccc1-c1ccc2[nH]c(/C=C/c3ccc(C(F)(F)F)cc3)nc2c1 — AUC(0-t) (male human; plasma; oral; 15 mg; single dose, fasted): 1010 ng·h/mL
